These results are taken from article PMC7050655 (ChemistryOpen, 2020).

Series [1] addresses human membrane bound IRAP overexpressed in HEK293 cells (Homo sapiens, UniProt Q9UIQ6). The format is biochemical. Put shortly:
(§1)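 HEK293T suspension cells were grown in Freestyle medium (37 °C, 8 % CO2, shaken) and transfected with PEI (2 μg/10^6 cells). Plasmid per 10^6 cells was 1.1 μg for human IRAP and 0.7 μg for human APN. Cells were harvested at 48 h. Membranes were prepared as for CHO cells, stored at −80 °C, Dounce-homogenised and diluted in assay buffer. The set-up matched the CHO assay: 1 mM L-Leu-pNA, pH 7.4 Tris/NaCl/PMSF buffer, 405 nm absorbance.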

Series [2] concerns the target human aminopeptidase N overexpressed in HEK293 cells (Homo sapiens, UniProt P15144). The class given is biochemical. The following applies: for specificity for IRAP over human APN: IRAP versus human APN; for pIC50: human aminopeptidase N overexpressed in HEK293 cells. Put shortly:
as §1

Series [3] can be described thus: Metabolic stability in human liver microsomes. The format is in vitro ADME. An outline of the steps: (§2)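 Part of an automated 96-well preclinical profiling panel with UPLC-MS/MS read-out. Values are mean and SD from three independent test occasions.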
On the technique in general: Microsomes from liver hold many membrane-bound enzymes, among them those of drug oxidation.

Series [4] is described as follows: Metabolic stability in rat hepatocytes. The format is in vitro ADME. Conditions: for hepatocyte CLint: Rat hep. Clint (rat hepatocytes intrinsic clearance), rat hepatocytes; for half-life: Rat hep. t 1/2, rat hepatocytes. Put shortly:
as §2

Series [5] is described as follows: Human plasma protein binding. Conditions: PPB (human protein plasma binding). The format is in vitro ADME. Put shortly:
(§3)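 Part of an automated 96-well profiling panel run in […], reporting fraction unbound and compound stability (% remaining after 18 h). Read-out by UPLC-MS/MS. Values are mean and SD from three independent test occasions.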

The nature of the next series: Human plasma stability. The format is in vitro ADME. Conditions: after 18 h incubation. Put shortly:
as §3

The next series has as its target T1, IRAP (Cricetulus griseus, UniProt A0A8C2M8D5).
T1 sequence (A0A8C2M8D5 1-1025): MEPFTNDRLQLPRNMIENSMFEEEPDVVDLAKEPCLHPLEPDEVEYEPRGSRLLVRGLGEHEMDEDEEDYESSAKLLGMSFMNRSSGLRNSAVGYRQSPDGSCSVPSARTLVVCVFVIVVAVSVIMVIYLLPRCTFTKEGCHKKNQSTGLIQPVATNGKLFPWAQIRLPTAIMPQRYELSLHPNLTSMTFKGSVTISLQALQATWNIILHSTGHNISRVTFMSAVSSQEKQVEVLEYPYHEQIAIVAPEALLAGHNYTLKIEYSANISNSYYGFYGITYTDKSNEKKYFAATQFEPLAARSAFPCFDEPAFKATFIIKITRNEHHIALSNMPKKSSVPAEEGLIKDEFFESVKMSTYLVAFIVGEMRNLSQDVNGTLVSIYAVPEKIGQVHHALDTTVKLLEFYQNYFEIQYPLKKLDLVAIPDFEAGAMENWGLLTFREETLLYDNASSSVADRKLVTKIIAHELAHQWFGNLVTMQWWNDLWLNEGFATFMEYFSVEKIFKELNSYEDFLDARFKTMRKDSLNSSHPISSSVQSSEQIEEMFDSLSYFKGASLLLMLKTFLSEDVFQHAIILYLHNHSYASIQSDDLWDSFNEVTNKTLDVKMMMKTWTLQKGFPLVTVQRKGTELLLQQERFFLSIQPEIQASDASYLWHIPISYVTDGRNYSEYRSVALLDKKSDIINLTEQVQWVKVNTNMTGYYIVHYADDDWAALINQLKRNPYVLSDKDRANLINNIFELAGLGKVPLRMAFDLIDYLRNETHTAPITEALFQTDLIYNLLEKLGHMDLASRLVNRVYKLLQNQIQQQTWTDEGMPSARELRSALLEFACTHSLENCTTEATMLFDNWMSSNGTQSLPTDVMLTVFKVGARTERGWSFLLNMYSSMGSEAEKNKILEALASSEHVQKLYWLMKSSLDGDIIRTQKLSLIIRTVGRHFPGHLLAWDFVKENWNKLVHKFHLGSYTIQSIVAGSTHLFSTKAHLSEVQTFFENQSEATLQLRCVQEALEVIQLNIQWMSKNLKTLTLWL
Nature of the series: Enzyme kinetics / competition studies with varied L-Leu-pNA substrate. The format is biochemical. Conditions: enzyme kinetics experiments. An outline of the steps: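 Inhibitor was serially diluted (39 nM–150 μM), with four technical replicates per substrate level. Absorbance at 405 nm was read every ten minutes. The 150 μM slope defined maximal inhibition and was subtracted. Rates were fitted to uncompetitive, competitive and non-competitive models and compared; per-concentration Michaelis-Menten fits were also made.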

The target of a further series is T2, IRAP from CHO cells (Cricetulus griseus, UniProt A0A8C2M8D5).
T2 sequence (A0A8C2M8D5 1-1025): T1 sequence (A0A8C2M8D5 1-1025)
Nature of the series: IRAP inhibition, membrane preparations from CHO cells, L-Leu-pNA cleavage. The class given is biochemical, Chinese hamster.

human aminopeptidase N overexpressed in HEK293 cells, sequence (P15144 whole entry): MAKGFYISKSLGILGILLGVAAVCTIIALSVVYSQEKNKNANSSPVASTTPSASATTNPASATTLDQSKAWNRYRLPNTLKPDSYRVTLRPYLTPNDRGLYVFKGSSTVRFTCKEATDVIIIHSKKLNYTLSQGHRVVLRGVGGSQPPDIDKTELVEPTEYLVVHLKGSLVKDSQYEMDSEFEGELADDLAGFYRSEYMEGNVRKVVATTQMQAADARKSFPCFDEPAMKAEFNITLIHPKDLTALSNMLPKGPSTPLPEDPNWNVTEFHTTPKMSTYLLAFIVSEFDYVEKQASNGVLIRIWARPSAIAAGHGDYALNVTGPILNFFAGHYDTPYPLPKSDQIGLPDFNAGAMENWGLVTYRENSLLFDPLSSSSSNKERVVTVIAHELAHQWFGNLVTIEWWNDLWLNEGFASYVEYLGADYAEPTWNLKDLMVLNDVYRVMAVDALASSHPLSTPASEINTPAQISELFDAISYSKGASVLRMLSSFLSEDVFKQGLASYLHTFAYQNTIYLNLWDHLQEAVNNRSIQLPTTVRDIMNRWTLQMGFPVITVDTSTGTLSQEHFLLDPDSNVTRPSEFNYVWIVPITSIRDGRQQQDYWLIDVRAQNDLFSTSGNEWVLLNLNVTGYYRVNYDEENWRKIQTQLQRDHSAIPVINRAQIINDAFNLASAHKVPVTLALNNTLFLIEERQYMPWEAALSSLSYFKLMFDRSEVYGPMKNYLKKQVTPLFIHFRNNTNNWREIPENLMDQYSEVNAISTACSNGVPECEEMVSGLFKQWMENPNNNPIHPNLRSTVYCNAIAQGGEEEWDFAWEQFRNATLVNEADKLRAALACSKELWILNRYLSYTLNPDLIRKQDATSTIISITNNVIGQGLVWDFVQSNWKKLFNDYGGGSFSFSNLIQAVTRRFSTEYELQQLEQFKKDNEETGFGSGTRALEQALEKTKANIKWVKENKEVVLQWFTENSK
human membrane bound IRAP overexpressed in HEK293 cells, sequence (Q9UIQ6 whole entry): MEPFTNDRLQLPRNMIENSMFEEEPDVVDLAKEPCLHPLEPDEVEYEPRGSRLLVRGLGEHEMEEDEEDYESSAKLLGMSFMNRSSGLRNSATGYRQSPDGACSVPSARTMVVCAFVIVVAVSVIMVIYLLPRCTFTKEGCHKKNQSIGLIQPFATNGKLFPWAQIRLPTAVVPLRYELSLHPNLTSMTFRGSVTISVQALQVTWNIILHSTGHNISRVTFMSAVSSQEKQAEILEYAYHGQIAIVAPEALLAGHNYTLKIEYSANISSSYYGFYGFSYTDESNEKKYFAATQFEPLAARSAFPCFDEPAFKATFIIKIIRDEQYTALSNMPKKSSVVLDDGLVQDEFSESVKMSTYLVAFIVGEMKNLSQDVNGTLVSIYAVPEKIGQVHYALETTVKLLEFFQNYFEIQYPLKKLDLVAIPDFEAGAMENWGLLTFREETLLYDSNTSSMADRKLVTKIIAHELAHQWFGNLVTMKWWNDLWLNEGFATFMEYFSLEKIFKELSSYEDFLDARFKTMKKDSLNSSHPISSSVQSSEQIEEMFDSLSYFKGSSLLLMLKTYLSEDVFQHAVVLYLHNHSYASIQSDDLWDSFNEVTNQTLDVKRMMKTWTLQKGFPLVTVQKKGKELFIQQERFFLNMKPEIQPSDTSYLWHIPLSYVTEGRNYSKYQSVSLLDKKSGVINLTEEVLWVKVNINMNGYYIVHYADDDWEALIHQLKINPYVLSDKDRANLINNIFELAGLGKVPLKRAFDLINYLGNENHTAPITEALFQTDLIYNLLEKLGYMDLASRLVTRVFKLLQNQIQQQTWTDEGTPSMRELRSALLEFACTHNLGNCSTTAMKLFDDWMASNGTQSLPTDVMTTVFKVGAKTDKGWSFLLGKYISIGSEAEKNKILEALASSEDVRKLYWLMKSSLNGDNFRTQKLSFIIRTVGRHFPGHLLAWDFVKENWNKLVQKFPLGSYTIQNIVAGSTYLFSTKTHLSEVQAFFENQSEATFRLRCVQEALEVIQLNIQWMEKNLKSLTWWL

The compound `CN1C(=O)C2(Nc3ccccc3C(=O)N2Cc2cccnc2)c2cc(Br)ccc21` (stereo not shown) [Compound 36, 5‐Bromo‐1‐methyl‐3′‐(pyridin‐3‐ylmethyl)‐1′H‐spiro[indoline‐3,2′‐quinazoline]‐2,4′(3′H)‐dione] had an IC50 in series [1] of 31.6 µM. Moreover, in series [2], the “specificity for IRAP over human APN” value was “specificity for IRAP over human APN” and the pIC50 result was “Inactive”. Further, in series [3], the half-life is less than 2.3 min and the microsomal CLint is greater than 300 µL/min/mg. In series [4], the hepatocyte CLint came to 84 ± 14 µL/min/1e6 cells and the half-life was found to be 8.5 ± 1.6 min. In addition, in series [5], the fraction unbound came to 0.055 ± 0.004. The “Plasma stab (human plasma stability)” value in the series “Human plasma stability” is reported as 97±15 % compound remaining.

Turning to `CN1C(=O)C2(Nc3ccccc3C(=O)N2Cc2ccccc2)c2cc(Br)ccc21` (racemic) [Compound 32, 3′‐Benzyl‐5‐bromo‐1‐methyl‐1′H‐spiro[indoline‐3,2′‐quinazoline]‐2,4′(3′H)‐dione], the IC50 in series [1] is 5.01 µM. Moreover, in series [2], the “specificity for IRAP over human APN” value is reported as “specificity for IRAP over human APN” and the pIC50 result is listed as “Inactive”. Further, the “mode of inhibition versus L-Leu-pNA” value at IRAP is “uncompetitive inhibitor”.

In series [3], `CCc1ccccc1-c1ccc2c(c1)C1(Nc3ccccc3C(=O)N1c1ccc(C)cc1)C(=O)N2C` (stereo not shown) [Compound 15, 5‐(2‐Ethylphenyl)‐1‐methyl‐3′‐(p‐tolyl)‐1′H‐spiro[indoline‐3,2′‐quinazoline]‐2,4′(3′H)‐dione] gave a half-life of less than 2.3 min and a microsomal CLint greater than 300 µL/min/mg. In series [4], this compound had a hepatocyte CLint greater than 300 µL/min/1e6 cells and a half-life of less than 2.3 min. The compound further displayed a fraction unbound in series [5] of 0.0025 to 0.032. Moreover, the “Plasma stab (human plasma stability)” value in the series “Human plasma stability” was 102±25 % compound remaining.

`CN1C(=O)C2(Nc3ccccc3C(=O)N2Cc2ccco2)c2cc(Br)ccc21` (stereo not shown) [Compound 37, 5‐Bromo‐3′‐(furan‐2‐ylmethyl)‐1‐methyl‐1′H‐spiro[indoline‐3,2′‐quinazoline]‐2,4′(3′H)‐dione] showed an IC50 in series [1] of 12.6 µM. For the same compound, in series [2], the “specificity for IRAP over human APN” value is recorded as “specificity for IRAP over human APN” and the pIC50 result is given as “Inactive”. In series [3], this compound displayed a half-life of less than 2.3 min and a microsomal CLint greater than 300 µL/min/mg. In series [4], this compound had a hepatocyte CLint of 132 ± 39 µL/min/1e6 cells and a half-life of 5.5 ± 1.4 min. Moreover, in series [5], the fraction unbound is 0.041 ± 0.008. In addition, the “Plasma stab (human plasma stability)” value in the series “Human plasma stability” stood at 98±3 % compound remaining.

The compound `COCCN1C(=O)c2ccccc2NC12C(=O)N(C)c1ccc(Br)cc12` (stereo not shown) [Compound 39, 5‐Bromo‐3′‐(2‐methoxyethyl)‐1‐methyl‐1′H‐spiro[indoline‐3,2′‐quinazoline]‐2,4′(3′H)‐dione] showed an IC50 in series [1] of 50.1 µM. In addition, in series [2], the “specificity for IRAP over human APN” value is “specificity for IRAP over human APN” and the pIC50 result is on record as “Inactive”. In series [3], this compound gave a half-life of less than 2.3 min and a microsomal CLint greater than 300 µL/min/mg. In series [4], this compound returned a hepatocyte CLint of 91 ± 8 µL/min/1e6 cells and a half-life of 7.6 ± 0.6 min. In addition, in series [5], the fraction unbound worked out at 0.14 ± 0.006. Further, the “Plasma stab (human plasma stability)” value in the series “Human plasma stability” was 99±1 % compound remaining.

For the compound `COc1ccc2c(c1)C1(Nc3ccccc3C(=O)N1c1ccc(C)cc1)C(=O)N2C` (stereo not shown) [Compound 9, 5‐Methoxy‐1‐methyl‐3′‐(p‐tolyl)‐1′H‐spiro[indoline‐3,2′‐quinazoline]‐2,4′(3′H)‐dione], on IRAP from CHO cells, the “decrease of activity compared to compound 1” value is “tenfold”.

For the compound `Cc1ccc(N2C(=O)c3ccccc3NC23C(=O)N(C)c2ccc([N+](=O)[O-])cc23)cc1` (stereo not shown) [Compound 7, 1‐Methyl‐5‐nitro‐3′‐(p‐tolyl)‐1′H‐spiro[indoline‐3,2′‐quinazoline]‐2,4′(3′H)‐dione], in series [1], the midpoint of inhibition, the IC50, lay at 31.6 µM. Also, the “loss of activity on hIRAP compared to IRAP from CHO-cells” value in series [1] (hIRAP versus CHO IRAP) is recorded as 10 to 15 fold. Further, in series [2], the “specificity for IRAP over human APN” value was “specificity for IRAP over human APN” and the pIC50 result is “completely inactive”. In series [3], this compound yielded a half-life of less than 2.3 min and a microsomal CLint greater than 300 µL/min/mg. Besides, in series [4], the hepatocyte CLint was 114 ± 4 µL/min/1e6 cells and the half-life turned out to be 6.1 ± 0.2 min. In addition, the fraction unbound in series [5] came to 0.098 ± 0.02. In addition, the “Plasma stab (human plasma stability)” value in the series “Human plasma stability” is given as 100±5 % compound remaining.

For the compound `Cc1ccc(N2C(=O)c3ccccc3NC23C(=O)N(C)c2ccc(C)cc23)cc1` (stereo not shown) [Compound 10, 1,5‐Dimethyl‐3′‐(p‐tolyl)‐1′H‐spiro[indoline‐3,2′‐quinazoline]‐2,4′(3′H)‐dione], on IRAP from CHO cells, the “decrease of activity compared to compound 1” value is on record as “tenfold”.

In series [3], `CCCCN1C(=O)c2ccccc2NC12C(=O)N(C)c1ccc(Br)cc12` (stereo not shown) [Compound 38, 5‐Bromo‐3′‐butyl‐1‐methyl‐1′H‐spiro[indoline‐3,2′‐quinazoline]‐2,4′(3′H)‐dione] yielded a half-life of less than 2.3 min and a microsomal CLint greater than 300 µL/min/mg. In series [4], this compound came in with a hepatocyte CLint of 248 ± 5 µL/min/1e6 cells and a half-life of 2.8 ± 0.06 min. In series [5], this compound registered a fraction unbound of 0.019 ± 0.004. For the same compound, the “Plasma stab (human plasma stability)” value in the series “Human plasma stability” is 105±7 % compound remaining.

Turning to `CN(C)CCN1C(=O)c2ccccc2NC12C(=O)N(C)c1ccc(Br)cc12` (stereo not shown) [Compound 40, 5‐Bromo‐3′‐(2‐(dimethylamino)ethyl)‐1‐methyl‐1′H‐spiro[indoline‐3,2′‐quinazoline]‐2,4′(3′H)‐dione], in series [1], the IC50 is 39.8 µM. In addition, in series [2], the “specificity for IRAP over human APN” value was “specificity for IRAP over human APN” and the pIC50 result is “Inactive”. For the same compound, in series [3], the half-life stood at 8.6 ± 1 min and the microsomal CLint came out at 81 ± 10 µL/min/mg. In series [4], this compound displayed a hepatocyte CLint of 136 ± 22 µL/min/1e6 cells and a half-life of 5.2 ± 0.9 min. The compound also registered a fraction unbound in series [5] of 0.4 ± 0.04. In addition, in “Human plasma stability”, the “Plasma stab (human plasma stability)” value stood at 95±2 % compound remaining.

Usually IC50 stands for the concentration needed to halve the response being measured. As a reminder, the half-life is the time needed for the level to fall by half in the phase considered. A higher half-life goes with slow loss. The microsomal CLint is the rate of metabolic loss divided by the concentration. A low value points to greater metabolic stability. Usually hepatocyte CLint stands for the capacity of the preparation to metabolise the compound, expressed as a volume cleared per time. High values mean rapid turnover, low ones slow turnover. A word on the fraction unbound: it is free concentration divided by total concentration.
